Experiment [1] deals with Radical scavenging activity. In words: Antioxidant activity assessed as ABTS radical cation scavenging activity by TEAC assay.
Experiment [2] can be described thus: Antioxidant activity assessed as trolox equivalents of ABTS radical scavenging activity by TEAC assay. The experiment is classed as functional. In short, it runs like this:
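ABTS radical cation generated from 7 mM ABTS plus 2.5 mM K2S2O8 in water, kept dark at room temperature 16-18 h, then diluted in aqueous 50% EtOH to A734 0.70 ± 0.02. 10.0, 20.0 or 30.0 µL of 1.00 mM aqueous compound added to 2.00 mL radical solution. A734 decrease recorded from 15 s to 5 min. Calibration curves compared with Trolox, expressed as mM Trolox equivalent to 1 mM compound.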

The test system of experiment [3] is Nucleic Acid. As to the kind of experiment: Protection against H2O2-induced DNA damaging activity of pBR322 assessed as induction of single stranded breaks by gel electrophoresis. The conditions noted are these: Escherichia coli. In short, it runs like this:
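pBR322 plasmid (100 ng) incubated 1 h at 37 °C in 100 mM sodium phosphate pH 7.4 with 0.3% H2O2 and 30, 100, 300 ng or 1 µg compound. Reaction volume was 12 µL. Analysed on a 0.7% agarose gel run 1.5 h at 80 V, stained with 0.5 µg/mL ethidium bromide for 15 min, then imaged under UV.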

Drawing on ChEMBL document CHEMBL1151849, “Antioxidant hydroquinones substituted by beta-1,6-linked oligosaccharides in wheat germ” (J Nat Prod, 2009), this text covers Activity for 7 molecules.

Active and inactive are the calls of the source. The calls are words filed in the database; no cut-off is given here.

With `COc1cc(O[C@@H]2O[C@H](CO[C@@H]3O[C@H](CO[C@@H]4O[C@H](CO[C@@H]5O[C@H](CO)[C@@H](O)[C@H](O)[C@H]5O)[C@@H](O)[C@H](O)[C@H]4O)[C@@H](O)[C@H](O)[C@H]3O)[C@@H](O)[C@H](O)[C@H]2O)ccc1O`, in experiment [1], the outcome was Active. In addition, in experiment [2], the Activity was 0.88. The like results for `COc1cc(O[C@@H]2O[C@H](CO[C@@H]3O[C@H](CO)[C@@H](O)[C@H](O)[C@H]3O)[C@@H](O)[C@H](O)[C@H]2O)cc(OC)c1O` were, in that order, “Active” and 0.85. Turning to `COc1cc(O[C@@H]2O[C@H](CO[C@@H]3O[C@H](CO[C@@H]4O[C@H](CO)[C@@H](O)[C@H](O)[C@H]4O)[C@@H](O)[C@H](O)[C@H]3O)[C@@H](O)[C@H](O)[C@H]2O)cc(OC)c1O`, the result in experiment [1] was Active. Moreover, the Activity in experiment [2] was 0.8. In the case of `OC[C@H]1O[C@@H](OC[C@H]2O[C@@H](OC[C@H]3O[C@@H](Oc4ccc(O)cc4)[C@H](O)[C@@H](O)[C@@H]3O)[C@H](O)[C@@H](O)[C@@H]2O)[C@H](O)[C@@H](O)[C@@H]1O`, the Activity in experiment [2] was 1.12.

For `COc1cc(O[C@@H]2O[C@H](CO[C@@H]3O[C@H](CO[C@@H]4O[C@H](CO)[C@@H](O)[C@H](O)[C@H]4O)[C@@H](O)[C@H](O)[C@H]3O)[C@@H](O)[C@H](O)[C@H]2O)ccc1O`, the Activity entry in experiment [3] is “Dose-dependent effect”; in experiment [2] it was 0.97. Besides, the result in experiment [1] was Active. As for `COc1cc(O[C@@H]2O[C@H](CO[C@@H]3O[C@H](CO)[C@@H](O)[C@H](O)[C@H]3O)[C@@H](O)[C@H](O)[C@H]2O)ccc1O`, the outcome in experiment [1] was Active. Also, the Activity in experiment [2] was 0.94. In the case of `COc1cc(O)ccc1O[C@@H]1O[C@H](CO[C@@H]2O[C@H](CO[C@@H]3O[C@H](CO)[C@@H](O)[C@H](O)[C@H]3O)[C@@H](O)[C@H](O)[C@H]2O)[C@@H](O)[C@H](O)[C@H]1O`, the Activity in experiment [2] was determined as 1.76.
